From ChEMBL document CHEMBL3804757, “Cystoseira usneoides: A Brown Alga Rich in Antioxidant and Anti-inflammatory Meroditerpenoids” (J Nat Prod, 2016)

Assays:
[1] = Cytotoxicity against human THP1 cells assessed as cell viability at 5 to 10 uM after 48 hrs by SRB assay; format: cell-based; conditions: thp-1, 48 h
[2] = Antiinflammatory activity against human THP1 cells assessed as inhibition of LPS-induced TNFalpha production pretreated for 1 hr before LPS challenge at 10 uM measured after 24 hrs by ELISA; format: functional, THP-1; design: scale not given: the % may be the effect or the level left
How it was run: (§1)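 THP-1 cells (RPMI 1640, 10% FBS) differentiated to macrophages with PMA 0.2 μM final for 3 days, washed with cold PBS, then pre-incubated 1 h with compound diluted from DMSO stocks (0.1% DMSO). Stimulated with LPS at 1 μg/mL final. Supernatants taken after 24 h and TNF-α measured by ELISA. Dexamethasone 1 μM as positive control; an unstimulated control was included. Values are mean ± SE of four determinations.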

[3] = Antioxidant activity assessed as ABTS free radical scavenging activity after 6 mins by ABTS free radical decolorization assay relative to Trolox; format: physicochemical; design: concentration or dose not given beside the values; conditions: 0.1 h
How it was run: (§2)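 ABTS•+ generated by mixing 7 mM ABTS with 2.45 mM potassium persulfate (1:1) and holding 12–18 h in the dark at room temperature. It was then diluted in EtOH to A734 0.70 ± 0.02. 100 μL ethanolic compound was added to 2 mL of radical solution, and A734 read after 6 min against an EtOH control. % inhibition = [(A0−A1)/A0]×100, done in triplicate; Trolox served as standard.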

[4] = Antiinflammatory activity against human THP1 cells assessed as inhibition of LPS-induced TNFalpha production pretreated for 1 hr before LPS challenge at 8 uM measured after 24 hrs by ELISA; format: functional, THP-1; design: scale not given: the % may be the effect or the level left; how it was run: as §1
[5] = Antiinflammatory activity against human THP1 cells assessed as inhibition of LPS-induced TNFalpha production pretreated for 1 hr before LPS challenge at 5 uM measured after 24 hrs by ELISA; format: functional, THP-1; design: scale not given: the % may be the effect or the level left; how it was run: as §1
[6] = Antioxidant activity assessed as ABTS free radical scavenging activity after 6 mins by ABTS free radical decolorization assay; format: physicochemical; how it was run: as §2

Activity [3] [%] | EC50 [6] [µM] | SMILES | Activity [1] | Activity [2] [%] | Activity [4] [%] | Activity [5] [%]
37 |  | COc1c(C)cc(O)cc1C/C=C(\C)CC(=O)/C=C(\C)CC/C=C(\C)CCC(O)C(C)(C)O (stereo not drawn) | Non-toxic | 21 |  | 
37 |  | COc1c(C)cc(O)cc1C/C=C(\C)CC(=O)/C=C(/C)CCCC(C)C(=O)CC(O)C(C)(C)O (stereo not drawn) | Non-toxic |  | 21 | 
62 |  | COc1c(C)cc(O)cc1C/C=C(\C)CC(=O)/C=C(/C)CCC[C@@]1(C)O[C@H](C(C)(C)O)C[C@H]1O | Non-toxic |  | 21 | 
81 |  | C/C(=C/C(=O)C/C(C)=C/Cc1cc(O)cc(C)c1O)CCCC(C)(O)C(=O)/C=C/C(C)(C)O (stereo not drawn) | Non-toxic | 81 |  | 
37 |  | COc1c(C)cc(O)cc1C/C=C(\C)CC(=O)/C=C(/C)CC/C=C(\C)C(O)CC1OC1(C)C (stereo not drawn) | Non-toxic |  | 21 | 
87 |  | C/C(=C\C(=O)C/C(C)=C/Cc1cc(O)cc(C)c1O)CCCC(C)(O)C(=O)/C=C/C(C)(C)O (stereo not drawn) | Non-toxic | 69 |  | 
62 |  | COc1c(C)cc(O)cc1C/C=C(\C)CC(=O)/C=C(\C)C(O)CCC(C)(O)C(=O)/C=C/C(C)(C)O (stereo not drawn) | Non-toxic |  | 79 | 
62 |  | COc1c(C)cc(O)cc1C/C=C(\C)CC(=O)/C=C(/C)CCC[C@@]1(C)O[C@@H](C(C)(C)O)CC1=O |  |  |  | 
77 |  | C/C(=C/C(=O)C/C(C)=C/Cc1cc(O)cc(C)c1O)CCCC(C)C(=O)/C=C/C(C)(C)O (stereo not drawn) | Non-toxic | 21 |  | 
62 |  | COc1c(C)cc(O)cc1C/C=C(\C)CC(=O)/C=C(/C)CC/C=C(\C)CCC(O)C(C)(C)O (stereo not drawn) | Non-toxic |  |  | 59
77 |  | C/C(=C\C(=O)C/C(C)=C/Cc1cc(O)cc(C)c1O)CCCC(C)C(=O)/C=C/C(C)(C)O (stereo not drawn) | Non-toxic |  |  | 53
37 |  | COc1c(C)cc(O)cc1C/C=C(\C)CC(=O)/C=C(\C)CCC[C@@]1(C)O[C@@H](C(C)(C)O)CC1=O |  |  |  | 
 | 12 | Cc1c(C)c2c(c(C)c1O)CCC(C)(C(=O)O)O2 (stereo not drawn) [TROLOX] |  |  |  | 
